# Laboratory results: PubChem BioAssay AID504679 (The Scripps Research Institute Molecular Screening Center, 2011)
# The source made the active and inactive calls.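 Rule for the calls: active = IC50 of 10 µM or lower; inactive = IC50 above 10 µM.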
# Test system: E. coli V66 + T4 gene 2 phage, OD growth
# Assay: E. coli RecBCD inhibitors, late-stage follow-up, counter-screen for AddAB inhibitor project, absorbance, V66 E. coli, dose response (AID 504679)
# Method in brief: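 Test system: E. coli V66 bacteria; Probe or stimulus: gene 2 nonsense-mutant T4 bacteriophage at MOI 0.02; Schedule: 18 h phage exposure at 37 °C before reading; Technique: absorbance at 600 nm as bacterial growth measure; Read-out basis: percent inhibition versus ciprofloxacin and DMSO wells; Control set: Ciprofloxacin-treated wells and DMSO-only wells.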
row,SMILES,IC50
1,O=C(Nc1cccc(NC(=O)c2ccccc2Cl)c1)c1ccc([N+](=O)[O-])o1,> 119 µM (inactive)
2,Cc1ccc2nc(/C(C#N)=C\c3ccc([N+](=O)[O-])o3)[nH]c2c1,> 119 µM (inactive)
3,CCn1cc(C(=O)O)c(=O)c2cnc(N3CCN(C(=S)Nc4ccccc4C(F)(F)F)CC3)nc21,103 µM (inactive)
4,O=C(Nc1ccc(N2CCOCC2)cc1)c1ccc([N+](=O)[O-])o1,> 119 µM (inactive)
5,CC(=O)Nc1ccc2nc(NC(=O)c3ccc([N+](=O)[O-])o3)sc2c1,> 119 µM (inactive)
6,C=CCn1c(Sc2ncc([N+](=O)[O-])s2)n[nH]c1=O,46.5 µM (inactive)
7,N#Cc1c(NC(=O)c2ccc([N+](=O)[O-])o2)sc2c1CCC2,> 119 µM (inactive)
8,Cc1cccnc1NC(=O)c1ccc([N+](=O)[O-])o1,> 119 µM (inactive)
9,O=C(OCC(=O)c1cccs1)c1ccc([N+](=O)[O-])o1,> 119 µM (inactive)
10,O=C(NCc1cccnc1)c1ccc([N+](=O)[O-])o1,93.8 µM (inactive)
11,O=C(Nc1ncccn1)c1ccc([N+](=O)[O-])o1,> 119 µM (inactive)
12,NC(=O)c1ccsc1NC(=O)COC(=O)c1ccc([N+](=O)[O-])o1,> 119 µM (inactive)
